Measurements reported in ChEMBL document CHEMBL1145518, “Potent immune-modulating and anticancer effects of NKT cell stimulatory glycolipids” (2007).
Calls of active or inactive are those of the source. No cut-off for these calls is given here.

Legend:
[1] = tested on: Mus musculus; test: Induction of IL10 secretion in BALB/c mouse serum at 2 ug, iv after 18 hrs relative to control; format: functional
Summary of the method: (§1)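 BALB/c mice received an i.v. injection of 100 μl of glycolipid diluted to 20 μg/ml in saline from DMSO stock, with 1% DMSO as vehicle. Serum cytokines/chemokines were measured at 2 and 18 h after injection.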

[2] = tested on: dendritic; test: Activation of TCR in human immature dendritic cells assessed as increase in CD3epsilon phosphorylation; format: cell-based
Summary of the method: (§2)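 Human HeLa, HeLa-CD1d or autologous immature DCs were loaded with glycolipid at 10 μg/ml, or DMSO, for 2 h. Then 3 × 10^5 naïve CD161+/CD3+ NKT cells were added; these were bead-isolated and kept in 100 units/ml IL-2. After 5–10 min the cells were washed and lysed at 4°C. Phospho-CD3ε, ERK1/2 (Thr-185/Tyr-187) and CREB (Ser-133) were read by Luminex bead assay as median fluorescence normalized to total protein, expressed as fold over 1% DMSO.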

[3] = tested on: Mus musculus; test: Induction of KC secretion in BALB/c mouse serum at 2 ug, iv after 2 hrs relative to control; format: functional; summary of the method: as §1
[4] = Induction of IL8 secretion in human CD161+ CD3+ NKT cells at 10 ug/ml after 18 hrs relative to basal level; format: functional
Summary of the method: (§3)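 Human Vα24i NKT cell lines were expanded for 10 days on irradiated (3,000 rad) autologous immature DCs with 10 units/ml IL-2. The cells (1 × 10^5) were cocultured with 5 × 10^4 irradiated immature CD14+ DCs plus glycolipid at 10 μg/ml. Supernatants were collected at 18 h and read on a 22-plex Luminex bead panel. Triplicates, mean ± SD.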

[5] = tested on: HeLa; test: Activation of TCR in human HeLa cells overexpressing CD1d assessed as increase in ERK1/2 phosphorylation; format: cell-based; summary of the method: as §2
[6] = tested on: Mus musculus; test: Induction of IL3 secretion in BALB/c mouse serum at 2 ug, iv after 2 hrs relative to control; format: functional; summary of the method: as §1
[7] = Induction of IL3 secretion in human CD161+ CD3+ NKT cells at 10 ug/ml after 18 hrs relative to basal level; format: functional; summary of the method: as §3
[8] = Induction of RANTES secretion in human CD161+ CD3+ NKT cells at 10 ug/ml after 18 hrs relative to basal level; format: functional; summary of the method: as §3
[9] = tested on: Mus musculus; test: Induction of GM-CSF secretion in BALB/c mouse serum at 2 ug, iv after 2 hrs relative to control; format: functional; summary of the method: as §1
[10] = Induction of IFN-gamma secretion in human CD161+ CD3+ NKT cells at 10 ug/ml after 18 hrs relative to basal level; format: functional; summary of the method: as §3
[11] = tested on: dendritic; test: Activation of TCR in human immature dendritic cells assessed as increase in ERK1/2 phosphorylation; format: cell-based; summary of the method: as §2
[12] = Induction of IL10 secretion in human CD161+ CD3+ NKT cells at 10 ug/ml after 18 hrs relative to basal level; format: functional; summary of the method: as §3
[13] = Induction of IL12p40 secretion in human CD161+ CD3+ NKT cells at 10 ug/ml after 18 hrs relative to basal level; format: functional; summary of the method: as §3
[14] = Induction of MCP1 secretion in human CD161+ CD3+ NKT cells at 10 ug/ml after 18 hrs relative to basal level; format: functional; summary of the method: as §3
[15] = Induction of MIPalpha secretion in human CD161+ CD3+ NKT cells at 10 ug/ml after 18 hrs relative to basal level; format: functional; summary of the method: as §3
[16] = tested on: Mus musculus; test: Induction of IL12p40 secretion in BALB/c mouse serum at 2 ug, iv after 18 hrs relative to control; format: functional; summary of the method: as §1
[17] = tested on: Mus musculus; test: Induction of IL4 secretion in BALB/c mouse serum at 2 ug, iv after 2 hrs relative to control; format: functional; summary of the method: as §1
[18] = Induction of IL12p70 secretion in human CD161+ CD3+ NKT cells at 10 ug/ml after 18 hrs relative to basal level; format: functional; summary of the method: as §3
[19] = tested on: Mus musculus; test: Increase in CD8/CD4 T cell ratio in BALB/c mouse at 2 ug, iv after 72 hrs by flow cytometry; format: functional, organism-based
[20] = Induction of IL6 secretion in human CD161+ CD3+ NKT cells at 10 ug/ml after 18 hrs relative to basal level; format: functional; summary of the method: as §3
[21] = tested on: NKT; test: Stimulation of cell expansion of human invariant CD161+/ Valpha24+/ CD56+/ CD3+ NKT cells by flow cytometry method; format: functional, cell-based
Summary of the method: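 CD56+ NK/NKT mixtures (2 × 10^6) were isolated from human leukopaks with anti-CD56 microbeads. They were cocultured with 4 × 10^5 autologous immature CD14+ DCs pulsed with glycolipid at 3 μg/ml, or with 0.3% DMSO, on day 2 for 18 h. Suspension cells were then transferred and kept in 100 units/ml IL-2 with fresh medium every 3 days. On day 9, CD161+/Vα24TCR+ cells were gated by flow cytometry and total Vα24i NKT cells counted. Triplicates, mean ± SD.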

[22] = tested on: Mus musculus; test: Induction of IL2 secretion in BALB/c mouse serum at 2 ug, iv after 2 hrs relative to control; format: functional; summary of the method: as §1
[23] = Induction of IL2 secretion in human CD161+ CD3+ NKT cells at 10 ug/ml after 18 hrs relative to basal level; format: functional; summary of the method: as §3
[24] = Induction of IL15 secretion in human CD161+ CD3+ NKT cells at 10 ug/ml after 18 hrs relative to basal level; format: functional; summary of the method: as §3
[25] = Induction of IL13 secretion in human CD161+ CD3+ NKT cells at 10 ug/ml after 18 hrs relative to basal level; format: functional; summary of the method: as §3
[26] = tested on: Mus musculus; test: Activation of B cells in BALB/c mouse at 2 ug, iv after 72 hrs by flow cytometry; format: functional, organism-based
[27] = tested on: TC1; test: Antitumor activity in TC1 cells xenografted C57BL/6 mouse assessed as suppression of tumor growth at 2 ug, iv; format: functional, cell-based
Summary of the method: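 C57BL/6 mice (n = 5/group) were inoculated i.v. with TC-1 lung cancer cells. They were then treated i.v. with 2 μg glycolipid per mouse, or 100 μl of 1% DMSO, twice weekly for 4 weeks. Kaplan–Meier survival and body weight were followed, with tumor-free mice as an additional control.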

[28] = Induction of TNFalpha secretion in human CD161+ CD3+ NKT cells at 10 ug/ml after 18 hrs relative to basal level; format: functional; summary of the method: as §3
[29] = tested on: Mus musculus; test: Induction of MCP1 secretion in BALB/c mouse serum at 2 ug, iv after 2 hrs relative to control; format: functional; summary of the method: as §1
[30] = tested on: Mus musculus; test: Induction of MIPbeta secretion in BALB/c mouse serum at 2 ug, iv after 2 hrs relative to control; format: functional; summary of the method: as §1
[31] = Induction of IL4 secretion in human CD161+ CD3+ NKT cells at 10 ug/ml after 18 hrs relative to basal level; format: functional; summary of the method: as §3
[32] = tested on: Mus musculus; test: Induction of IL12p70 secretion in BALB/c mouse serum at 2 ug, iv after 18 hrs relative to control; format: functional; summary of the method: as §1
[33] = tested on: HeLa; test: Activation of TCR in human HeLa cells overexpressing CD1d assessed as increase in CD3epsilon phosphorylation; format: cell-based; summary of the method: as §2
[34] = tested on: Mus musculus; test: Induction of IL13 secretion in BALB/c mouse serum at 2 ug, iv after 2 hrs relative to control; format: functional; summary of the method: as §1
[35] = tested on: HeLa; test: Activation of TCR in human HeLa cells overexpressing CD1d assessed as increase in CREB phosphorylation; format: cell-based; summary of the method: as §2
[36] = tested on: Mus musculus; test: Induction of IL1-beta secretion in BALB/c mouse serum at 2 ug, iv after 18 hrs relative to control; format: functional; summary of the method: as §1
[37] = tested on: Mus musculus; test: Induction of RANTES secretion in BALB/c mouse serum at 2 ug, iv after 2 hrs relative to control; format: functional; summary of the method: as §1
[38] = tested on: dendritic; test: Activation of TCR in human immature dendritic cells assessed as increase in CREB phosphorylation; format: cell-based; summary of the method: as §2
[39] = tested on: Mus musculus; test: Induction of TNFalpha secretion in BALB/c mouse serum at 2 ug, iv after 18 hrs relative to control; format: functional; summary of the method: as §1
[40] = tested on: Mus musculus; test: Induction of IFN-gamma secretion in BALB/c mouse serum at 2 ug, iv after 18 hrs relative to control; format: functional; summary of the method: as §1
[41] = tested on: Mus musculus; test: Induction of IL6 secretion in BALB/c mouse serum at 2 ug, iv after 2 hrs relative to control; format: functional; summary of the method: as §1
[42] = tested on: 4T1; test: Antitumor activity in mouse 4T1 cells xenografted BALB/c mouse assessed as suppression of tumor growth at 2 ug, iv; format: functional, cell-based
Summary of the method: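 BALB/c mice (n = 6) were inoculated s.c. with 4T1 breast cancer cells. From day 3 they were treated i.v. with glycolipid or vehicle twice weekly for 4 weeks. Tumor volume was recorded every 3 days for 1 month, and survival was monitored up to 54 days.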

[43] = Induction of GM-CSF secretion in human CD161+ CD3+ NKT cells at 10 ug/ml after 18 hrs relative to basal level; format: functional; summary of the method: as §3

`CCCCCCCCCCCCCC[C@@H](O)[C@@H](O)[C@H](CO[C@H]1O[C@H](CO)[C@H](O)[C@H](O)[C@H]1O)NC(=O)CCCCCCCc1ccccc1` gave an Activity [1] of 1.3, an Activity [2] of 21.3 and an Activity [3] of 11. For the same compound, the Activity [4] was 1.8, the Activity [5] was 14.6 and the Activity [6] was 2.4. The Activity [7] was 4.2, the Activity [8] was 1.7 and the Activity [9] was 2.9. The Activity [10] was 6.4, the Activity [11] was 48.3 and the Activity [12] was 2.3. For the same compound, the Activity [13] was 2.3, the Activity [14] was 1 and the Activity [15] was 3.3. The Activity [16] was 3.8, the Activity [17] was 53.1 and the Activity [18] was 4.7. For the same compound, the Activity [19] was “Active”, the Activity [20] was 2.2 and the Activity [21] was “Active”. It also gave an Activity [22] of 70.3, an Activity [23] of 6.1 and an Activity [24] of 2.8. The Activity [25] was 1.7, the Activity [26] was “Active” and the Activity [27] was “Active”. It also gave an Activity [28] of 8.1, an Activity [29] of 19.4 and an Activity [30] of 3.8. For the same compound, the Activity [31] was 2.6, the Activity [32] was 2.6 and the Activity [33] was 10. It also gave an Activity [34] of 10.9, an Activity [35] of 117 and an Activity [36] of 4.7. The Activity [37] was 2.3, the Activity [38] was 204 and the Activity [39] was 22.4. The Activity [40] was 48.3, the Activity [41] was 2.8 and the Activity [42] was “Active”. For the same compound, the Activity [43] was 6.7.
Compound `CCCCCCCCCCCCCC[C@@H](O)[C@@H](O)[C@H](CO[C@H]1O[C@H](CO)[C@H](O)[C@H](O)[C@H]1O)NC(=O)CCCCCCCCCCCCC` has an Activity [1] of 5.4, an Activity [3] of 3.9 and an Activity [4] of 2.2. For the same compound, the Activity [6] was 1.5, the Activity [7] was 1.7 and the Activity [8] was 2. For the same compound, the Activity [9] was 1.6, the Activity [10] was 2.7 and the Activity [12] was 1.9. For the same compound, the Activity [13] was 1.7, the Activity [14] was 1.4 and the Activity [15] was 3.5. The Activity [16] was 0.9, the Activity [17] was 26.2 and the Activity [18] was 1.6. For the same compound, the Activity [19] was “Active”, the Activity [20] was 1.9 and the Activity [21] was “Active”. The Activity [22] was 14, the Activity [23] was 1.8 and the Activity [24] was 2.4. For the same compound, the Activity [25] was 1.9, the Activity [26] was “Active” and the Activity [28] was 3. The Activity [29] was 2.6, the Activity [30] was 1.5 and the Activity [31] was 2.8. The Activity [32] was 3.5, the Activity [34] was 0.9 and the Activity [36] was 2.4. The Activity [37] was 0.9, the Activity [39] was 2 and the Activity [40] was 43.8. For the same compound, the Activity [41] was 1.5 and the Activity [43] was 3.
